Screens as filed in PubChem.
The list is not random: actives were taken first. Their share in the collection is about 1.9%.
LEDGF integ inh: blockers of LEDGF/p75-dependent integrase strand transfer – biochemical, TR-FRET, high throughput, primary screen | HIV-1 integrase (with human LEDGF/p75) | TR-FRET IN-LEDGF/p75 DNA integration, Eu/Cy5 | inhibition, % at 3.7 µM | hit rate 0.64% among 370,000;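 active = inhibition above the screen-wide mean plus 3 SD, cut at about 13% in these data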;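 note: signal is the Cy5 over europium emission ratio at 671 and 618 nm; 0% = plate median of compound wells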
CASP6 VEID inh: human caspase-6 inhibitors, primary screen, biochemical, VEID-R110 fluorescence, single point, set 2; purified caspase-6, Z-VEID-R110 cleavage fluorescence; inhibition, % at 12.5 µM; hit rate 0.53% among 350,000; AID 686996, 2013;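 active = mean inhibition across replicates at least about 35%, with every replicate also reaching that limit, limit read from the data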;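 note: 0% = median of neutral control wells and 100% = no fluorescence left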
NSD2 inh: NSD2 histone methyltransferase inhibitors, primary screen, biochemical, AlphaScreen, single concentration, set 2. inhibition, % at 12.5 µM. NSD2 peptide methylation, 120 min. hit rate 0.54% among 310,000; in the data active = inhibition above about 50%
TDP2 absorb: human TDP2 enzyme inhibitors, primary screen, biochemical, epi absorbance, recombinant enzyme | T5PNP hydrolysis, p-nitrophenol absorbance 415 nm | inhibition, % at 12.8 µM | hit rate 0.34% among 370,000;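 active = inhibition above the mean of all tested compounds plus 3 SD, set per campaign, cut at about 25% in these data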;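 note: 0% = DMSO with enzyme and 100% = buffer with substrate but no TDP2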
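Material: recombinant human TDP2; quantity: TDP2 enzyme at 120 nM final; medium: Tris-HCl pH 7.5 with MgCl2; compound: single concentration, 12.8 µM nominal, with 1% DMSO; incubation: 2 h enzyme incubation at 37 °C; signal: epi absorbance; measure: percent inhibition; benchmarks: high control without enzyme, low control DMSO plus TDP2; repeats: singlicate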
MBD2 DNA inh: inhibitors of MBD2 binding to methylated DNA, primary screen, biochemical, TR-FRET, DNA-binding domain, human | MBD2 binding to methylated oligonucleotide | inhibition, % at 4.4 µM | hit rate 0.31% among 370,000 | AID 686964, 2013; in the data active = inhibition above about 13%
Target sequence (Q9UBB5 whole entry, looked up, the tested form may be a part): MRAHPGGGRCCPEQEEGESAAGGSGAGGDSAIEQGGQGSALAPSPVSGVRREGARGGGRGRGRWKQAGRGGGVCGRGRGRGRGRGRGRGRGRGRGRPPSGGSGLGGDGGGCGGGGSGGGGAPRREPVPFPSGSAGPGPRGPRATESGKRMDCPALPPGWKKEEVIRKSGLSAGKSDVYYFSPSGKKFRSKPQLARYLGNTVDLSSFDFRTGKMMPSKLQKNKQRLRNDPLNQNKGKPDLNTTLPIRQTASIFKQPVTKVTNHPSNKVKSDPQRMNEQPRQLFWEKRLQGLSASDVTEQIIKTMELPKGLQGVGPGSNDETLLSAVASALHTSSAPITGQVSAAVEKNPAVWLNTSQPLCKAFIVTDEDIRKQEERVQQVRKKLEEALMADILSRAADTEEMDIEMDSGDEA
UHRF1 binding: UHRF1 methylated DNA binding inhibitors, primary screen, counter-screen for MBD2 inhibitor project, biochemical, TR-FRET, human UHRF1, single concentration | UHRF1 binding to methylated oligo | inhibition, % at 4.4 µM | hit rate 0.75% among 370,000 | AID 687016, 2013; in the data active = inhibition above about 21%;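 note: UHRF1 SRA domain binding a hemimethylated CpG hairpin DNA probe; 0% = median of test compound wells and 100% = reference inhibitor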
IN multimer act: HIV-1 IN multimer formation enhancers, counter-screen for LEDGF/p75 integration inhibitor project, biochemical, TR-FRET | shares compounds with LEDGF integ inh | TR-FRET HIV-1 integrase multimerization | activation, % at 7.7 µM | hit rate 17% among 2,000 | AID 1053131, 2014; in the data active = activation above about 8.9%
TR-FRET interf: TR-FRET optical interference artefacts, confirmation, artefact control for LEDGF/p75-dependent integration inhibitor project, biochemical, HIV-1 IN multimerization; shares compounds with LEDGF integ inh; TR-FRET optical interference counterscreen; inhibition, % at 7.7 µM; 2,000 tested, under 10 active;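 active = inhibition above the mean over all tested compounds plus 3 SD, which no compound reached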;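 note: 0% = integrase with antibodies and DMSO and 100% = antibodies without integrase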
IN-LEDGF confirm: inhibitors of HIV-1 IN-LEDGF/p75 DNA integration, confirmation, biochemical, TR-FRET; TR-FRET LEDGF/p75-dependent HIV-1 integration; AID 1053136, 2014; hit rate 36% among 2,000; shares compounds with LEDGF integ inh; inhibition, % at 3.7 µM; in the data active = inhibition above about 14%
* = called active by the depositor; · = no result shown.

SMILES	LEDGF integ inh	CASP6 VEID inh	NSD2 inh	TDP2 absorb	MBD2 DNA inh	UHRF1 binding	IN multimer act	TR-FRET interf	IN-LEDGF confirm
O=C(NCc1ccccc1)c1ccc2nccnc2c1	3	-2	-1	4	-6	2	·	·	·
O=S(=O)(c1ccc(NC(=S)N/N=C/c2ccc(O)c(O)c2)cc1)N1CCOCC1	18*	40*	19	-4	0	12	1	-6	14*
O=C(Nc1scc(-c2ccccc2)c1C(=O)O)c1ccc(F)cc1	14*	3	-3	-3	2	5	0	3	5
CCC(=O)N[C@@H]1C=C[C@@H](CC(=O)NCc2ccccc2OC)O[C@@H]1CO	·	0	·	·	·	·	·	·	·
C[C@H](CO)N1C[C@H](C)[C@@H](CN(C)C(=O)Nc2ccc(F)cc2)OCCCC[C@H](C)Oc2ccc(NC(=O)Cc3ccccc3)cc2C1=O	·	-4	·	·	·	·	·	·	·
O=C(c1cccc(F)c1)N1CC[C@H]2[C@H](CO)Nc3ccc(C#Cc4cccc(F)c4)cc3[C@H]21	·	-3	·	·	·	·	·	·	·
Cn1nc(-c2ccc(Cl)cc2)cc1NC(=O)Nc1ccccc1	-2	-2	0	-9	2	-2	·	·	·
CCOC(=O)C1=C(c2ccccc2)N=c2s/c(=C\c3ccco3)c(=O)n2C1c1cccs1 (configuration not stated)	16*	·	-3	-1	5	8	1	-7	23*
COCOCCn1cc(CN2CCS(=O)(=O)N(Cc3ccc(-c4ccncc4)cc3)C(C(C)C)C2=O)nn1 (configuration not stated)	-1	-1	·	2	-1	-1	·	·	·
O=C(C(=O)N1CCC(CNC(=O)C2COc3ccccc3O2)CC1)c1cccs1 (configuration not stated)	21*	0	-3	9	-1	0	5	-24	-1
COc1ccc(-c2c(C#N)c(C)nc3c2C(=O)c2ccccc2-3)cc1	2	·	-3	8	0	0	·	·	·
CCN(Cc1ccccc1)c1cc2c(c3c1ccn3C)C1CCC2O1 (configuration not stated)	13*	-4	·	13	2	-2	1	-7	-10
Cc1ccc(CNc2ncnc3ccc(-c4ccc(CO)o4)cc23)o1	19*	7	·	-4	-3	-2	6	-29	5
Nc1cc(S(=O)(=O)N2CCCCC2)ccc1Oc1ccc(Cl)cc1	40*	-17	-3	-6	-2	-1	0	0	-3
COC(=O)C1=C(N)N(c2ccccc2C(F)(F)F)C2=C(C(=O)CCC2)C1c1ccc2c(c1)OCO2 (configuration not stated)	33*	·	-1	4	1	-3	0	-1	-8
Cc1ccc(-c2nn(-c3ccccc3)cc2CO)o1	15*	·	2	8	-6	0	0	0	4
Cc1cc(SCC(=O)c2ccc(O)c(O)c2)n2nc(C)c(-c3ccccc3)c2n1	17*	39*	11	-19	-1	-3	0	2	12
COc1cc(OC)cc(C(=O)n2cnnc2N)c1	25*	·	-2	-5	-1	1	0	-1	-3
Nc1c(N(C(=O)Nc2ccc(Cl)c(Cl)c2)C2CCCC2)c(=O)[nH]c(=O)n1Cc1ccccc1	14*	·	2	0	3	-1	1	-3	1
CCOC(=O)C(CC(=O)Nc1nc(C(C)=O)c(C)s1)C(C)c1ccccc1 (configuration not stated)	18*	2	-2	0	3	1	1	-4	-5
CCS(=O)(=O)N1CCC(C(=O)Oc2ccccc2OC)CC1	22*	-1	0	9	-7	-1	1	-5	2
CC1(C)CC(=O)C2=C(C1)OC1=C(C(=O)CC(C)(C)C1)C2c1ccc(O)cc1O	17*	·	16	-13	-5	-3	8	-40	-1
Cc1ccc(N=C2NC(=O)/C(=C/C=C/c3ccco3)S2)cc1	22*	3	0	5	1	5	17*	-62	58*
C/C(=N/NC(=O)c1ccncc1)c1cc2ccc(O)cc2oc1=O	-3	-3	2	-17	-3	-27	·	·	·
CCC1COC(c2cccn2Cc2ccc(Cl)cc2)=N1 (configuration not stated)	14*	2	2	15	4	1	0	0	-1
SMILES	LEDGF integ inh	CASP6 VEID inh	NSD2 inh	TDP2 absorb	MBD2 DNA inh	UHRF1 binding	IN multimer act	TR-FRET interf	IN-LEDGF confirm
COc1cccc(C(=O)NC2C(=O)N3C(C(=O)O)=C(COC(C)=O)CSC23)c1 (configuration not stated)	2	9	19	8	10	-2	·	·	·
c1ccn2c(c1)nc1c2nc2ccccn21	14*	·	0	-3	-7	-6	5	-17	3
C[C@@H]1CN([C@@H](C)CO)C(=O)Cc2cc(N(C)C)ccc2O[C@H]1CN(C)C(=O)Nc1ccc(F)cc1	·	-5	·	·	·	·	·	·	·
O=C1c2c(O)cc(O)cc2O[C@H](c2ccc(O)c(O)c2)[C@H]1O	23*	7	·	-17	-6	0	2	-8	12
COc1ccc(S(=O)(=O)N(C)C[C@H]2OCCCC[C@@H](C)Oc3ccc(NC(=O)NC(C)C)cc3C(=O)N([C@H](C)CO)C[C@@H]2C)cc1	·	0	·	·	·	·	·	·	·
O=C(COC(=O)/C=C/c1ccco1)NCc1ccccc1	1	1	-4	-8	-4	0	·	·	·
COc1ccc(C2C(C#N)=C(N)Oc3c2c(C)nn3-c2ccccc2)cc1Cn1nc(C)c([N+](=O)[O-])c1C (configuration not stated)	-1	·	·	24	-6	-4	·	·	·
C=CCN1CCN(C(c2ccccc2)c2nnnn2CCC(C)C)CC1 (configuration not stated)	56*	·	1	11	1	0	-4	16	-1
